High-throughput results (PubChem)
MT1-MMP act inh: MT1-MMP (human) activation inhibition | HT1080 RFP-PRO-GFP cells, GFP/RFP ratio fluorescence, overnight; percent of plate control window, DMSO zero | GFP/RFP ratio change, % at 20 µM | hit rate 0.061% among 360,000;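 active means GFP/RFP ratio change of at least 30% with cell ATP level not reduced by more than half and red fluorescence within 50% of control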
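Read-out: GFP/RFP fluorescence ratio; Test system: RFP-PRO-GFP reporter HT1080 cells; Compound dosing: single-point 20 µM compound, 1% DMSO; Times: overnight compound exposure at 37 °C.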
H9c2 TAG inh: inhibitors of triacylglycerol accumulation. H9c2 cells, Nile Red lipid (TAG) fluorescence; cells loaded with 200 µM oleic acid. inhibition, % at 12.5 µM. hit rate 0.66% among 230,000;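 active means pattern-corrected inhibition of lipid staining of at least 50% with the nuclear-stain viability signal not falling by more than 50%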;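 further: 0% = DMSO wells and 100% = triacsin C control wells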
HGIII-sPLA2 inh: Blocks human group III sPLA2 activity; Q9NZ20; QFRET BODIPY PC-A2 liposome hydrolysis, fluorescence; inhibition, % at 12.2 µM; hit rate 0.56% among 370,000; AID 743126;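 active means inhibition above mean plus 3 SD of compounds lying within the high and low control bounds, cut at about 19% in these data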;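 further: 0% = median of test compound wells and 100% = no enzyme DMSO wells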
Target sequence (Q9NZ20 whole entry, looked up): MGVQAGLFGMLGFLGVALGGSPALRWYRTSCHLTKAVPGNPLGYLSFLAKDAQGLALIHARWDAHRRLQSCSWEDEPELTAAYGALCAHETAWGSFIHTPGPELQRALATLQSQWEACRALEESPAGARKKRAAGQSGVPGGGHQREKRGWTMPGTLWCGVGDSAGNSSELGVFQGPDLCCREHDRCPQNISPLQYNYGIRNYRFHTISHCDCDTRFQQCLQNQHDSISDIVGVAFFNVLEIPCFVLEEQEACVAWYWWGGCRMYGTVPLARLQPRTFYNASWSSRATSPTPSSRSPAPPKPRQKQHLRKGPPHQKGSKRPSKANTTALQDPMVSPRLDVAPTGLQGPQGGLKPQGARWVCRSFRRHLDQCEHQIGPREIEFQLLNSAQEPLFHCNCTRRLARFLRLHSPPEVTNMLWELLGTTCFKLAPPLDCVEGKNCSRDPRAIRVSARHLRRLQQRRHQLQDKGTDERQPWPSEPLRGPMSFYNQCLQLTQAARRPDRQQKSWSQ
Efflux pump mplx: inhibitors of Candida antifungal efflux pumps expressed in yeast; S. cerevisiae Candida pump triplex, Nile Red efflux; inhibition, % at 10 µM; hit rate 0.44% among 330,000; AID 485275;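 active means plate passing quality check with inhibition over a set limit, or well fluorescence over plate mean plus 4 SD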;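 further: Nile Red retained in pooled yeast measured as flow cytometry median fluorescence; 0% = buffer negative control and 100% = Enniatin B positive control; higher means more Nile Red kept so more efflux inhibition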
hGIII sPLA2 conf: human GIII-sPLA2 inhibition, confirmation; shares compounds with HGIII-sPLA2 inh; recombinant hGIII-sPLA2, BODIPY PC-A2 QFRET fluorescence; inhibition, % at 12.2 µM; hit rate 34% among 2,000;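 active means mean inhibition across triplicates above the hit cutoff set in the earlier primary screen, cut at about 19% in these data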;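 further: 0% = enzyme with DMSO and 100% = DMSO wells lacking enzyme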
BODIPY interf: optically interferes with 535nm fluorescence in sPLA2 counter-screen. shares compounds with HGIII-sPLA2 inh. BODIPY FL product fluorescence interference, QFRET. inhibition, % at 12.2 µM. hit rate 8.5% among 2,000;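 active means average inhibition above the solvent-only control mean plus 3 SD, cut at about 6% in these data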;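 further: 0% = DMSO with substrate plus product and 100% = DMSO with substrate alone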
BODIPY interf DR: 535nm optical interference dose response, HGIII-sPLA2 counter-screen. 240 tested, under 10 active. IC50, µM. BODIPY FL product fluorescence interference, cell-free. shares compounds with HGIII-sPLA2 inh;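 active means IC50 at or below 10 µM; inactive means IC50 above 10 µM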
An asterisk follows results filed as active; . = no result given. The list is not random: actives were taken first. Their share in the collection is about 1.3%.

SMILES | MT1-MMP act inh | H9c2 TAG inh | HGIII-sPLA2 inh | Efflux pump mplx | hGIII sPLA2 conf | BODIPY interf | others
COc1ccc(CN2C[C@@H](CO)O[C@@H](n3cnc4c(NCc5ccc(F)cc5)ncnc43)C2)cc1 | 2 | 20 | -11 | . | . | .
C=CCn1c(-c2csc3c2CCC(C)C3)n[nH]c1=S (configuration not stated) | 2 | . | 21* | 0 | 20* | 5
C=CCNC(=O)CNS(=O)(=O)c1ccc(F)cc1 | -1 | . | 20* | 0 | 0 | -4
CC1(C(=O)NCc2ccncc2)Cc2c(-c3cccc(C(F)(F)F)c3)ccnc2O1 (configuration not stated) | -7 | 21 | 1 | . | . | .
Cc1[nH]c(=O)[nH]c(=O)c1CSCC(=O)OCC(=O)Nc1ccccn1 | 0 | -11 | 0 | 0 | . | .
COc1ccc(NC(=S)NNC(=O)CNc2ccc(Cl)cc2)cc1 | 0 | . | 29* | 0 | 35* | 7.4*
CN(/N=C/c1ccc2c(c1)OCO2)c1ccccc1 | -2 | . | 23* | 0 | 41* | 6.6*
NC(=O)c1sc2nc3c(c(-c4ccco4)c2c1N)CCCC3 | -19 | -10 | 20* | 0 | -1 | -11
O=C(NNC(=S)Nc1ccccc1)c1cc(Br)ccc1Cl | 4 | 7 | 33* | 0 | 28* | 6.1*
Oc1c(CN2CCCCC2)ccc2cccnc12 | -2 | 97 | 21* | . | 1 | -44
O=C(OCC(=O)C12CC3CC(CC(C3)C1)C2)c1ccccc1O | -2 | -14 | 19* | 0 | -6 | -4
O=C(O)Cc1ccc(N=Nc2c(O)c(C(=O)O)cc3ccccc23)cc1 | . | . | 0 | 0 | . | .
Fc1ccc(-c2n[nH]c(=S)n2-c2ccc3c(c2)OCCO3)cc1 | 5 | 1 | 15 | 0 | . | .
Cc1cc2nc(C)c(=O)n(C)c2cc1C | 2 | . | 23* | 0 | 6 | -8
CCCCCC/C(=N/O)c1ccccn1 | 1 | -1 | 22* | 0 | 12 | -6
CCN(CC)S(=O)(=O)c1ccc(Cl)c(NC(=O)COc2ccc3c(C)cc(=O)oc3c2)c1 | 4 | . | 21* | 0 | -2 | -12
COc1cc(CNn2c(C)n[nH]c2=S)cc(Cl)c1OCC(=O)NC(C)(C)C | 7 | 2 | 29* | 0 | 25* | -4
S=C(NCc1ccco1)NCC(c1ccco1)N1CCCCC1 (configuration not stated) | -3 | 19 | 23* | 0 | 27* | -9
CCCOc1ccc(Oc2nc(-c3ccncc3)nc3ccccc23)cc1 | -3 | 6 | -3 | 0 | . | .
CC(=O)O[C@H]1C=C[C@@H](C#Cc2ccc(C(C)(C)C)cc2)O[C@@H]1COC(=O)Nc1ccccc1 | . | . | -15 | . | . | .
Cc1cc(=O)oc(C)c1C(=O)Nc1ccc(F)cc1 | 1 | 0 | 2 | 0 | . | .
CC(=O)/C(=N\Nc1cccc(Cl)c1)Sc1nnc(-c2ccccc2)n1-c1ccccc1 | -4 | . | 20* | 0 | 7 | -3
CC(C)C(NC(=O)c1ccccc1)C(=O)N1CCN(C/C=C/c2ccccc2)CC1 (configuration not stated) | -3 | 4 | 4 | 0 | . | .
COCCNC(=O)C1(C)CCCN(C(=O)c2ccc(F)c(Cl)c2)C1 (configuration not stated) | 0 | -3 | 7 | . | . | .
CC1=C(C(=O)N(C(C)C)C(C)C)CC(CC(=O)NCc2cccc3ccccc23)C(=O)N1CCC1=CCCCC1 (configuration not stated) | -6 | . | -15 | . | . | .
SMILES | MT1-MMP act inh | H9c2 TAG inh | HGIII-sPLA2 inh | Efflux pump mplx | hGIII sPLA2 conf | BODIPY interf | others
COc1ccc(C(=O)NC(=S)NNC(=O)c2ccco2)cc1 | 10 | . | 19* | 0 | 29* | -2 | BODIPY interf DR=>122
CC(C)Oc1ccc(CC(=O)NNC(=S)Nc2ccccc2)cc1 | -6 | -13 | 29* | 0 | 30* | -5 | BODIPY interf DR=>122
Cc1n[nH]c(=S)n1-c1cccc(Cl)c1 | 3 | . | 8 | -1 | . | .
C[C@@H]1CCCCO[C@H](CN(C)Cc2ccncc2)[C@@H](C)CN([C@H](C)CO)C(=O)c2cc(N(C)C)ccc2O1 | . | . | 13 | . | . | .
CCOc1ccc(NC(=O)Nc2cc(C(=O)O)ccc2N2CC3CC(C2)c2cccc(=O)n2C3)cc1 (configuration not stated) | 1 | . | 5 | 0 | . | .
C#CCOCCOCCOCCNc1nc(N2CCN(C(=O)CCCCCCCCCCNC(=O)[C@H](CCCCN)n3cc(CCO)nn3)CC2)nc(N2CCN(C(=O)CCCCCCCCCCNC(=O)[C@H](CCCN=C(N)N)n3cc(C[C@@H](C)CC)nn3)CC2)n1 | 9 | -45 | . | 0 | . | .
CN(C)S(=O)(=O)c1ccc(C(=O)NN2C(=O)NC3(CCCCC3)C2=O)cc1 | 2 | 2 | 3 | . | . | .
CCCC[n+]1c2ccccc2cc2ccccc21 | -5 | . | 40* | 0 | 52* | -7 | BODIPY interf DR=>122
COc1cccc(-c2csc(NNC(=O)c3cccs3)n2)c1 | 9 | 6 | 23* | 0 | 45* | 7.3*
FC(F)(F)c1cccc(N2CCN(C(=S)Nc3nccc4ccccc34)CC2)c1 | . | . | 10 | . | . | .
CCCCn1c(-c2csc3c2CCC(C)C3)n[nH]c1=S (configuration not stated) | 2 | . | -7 | 0 | . | .
OCc1cn(-c2ccccc2)nc1-c1ccc(-c2nn(-c3ccccc3)cc2CO)cc1 | -5 | -13 | 7 | 0 | . | .
Cc1cc(N(C)C)ccc1N=Nc1ccc2ncccc2c1 | 12 | . | 23* | 0 | 23* | 2
O=C(c1ccc2c(c1)OCO2)N(Cc1ccco1)C1(C(=O)NC2CCCCC2)CCCCC1 | -2 | 4 | -5 | 0 | . | .
O=C(Cc1noc2ccccc12)NNC(=S)Nc1ccc(Cl)cc1 | -1 | -8 | 29* | 0 | 26* | 1
COc1ccc(-c2sc3ccccc3c2/C=C/c2ccc(N)cc2)cc1 | -2 | -8 | 22* | 0 | 28* | 13*
O=C(CNC(=O)c1ccc(Cl)cc1)NCCCn1ccnc1 | -5 | 16 | -4 | 0 | . | .
COc1ccc(/C=N/NC(=O)CCn2cnc(-c3ccccc3)c2-c2ccccc2)cc1 | 10 | 40 | -22 | 0 | . | .
COc1cc(OC)cc(-c2nn[nH]n2)c1 | 2 | . | 20* | 0 | -2 | 0
Cc1ccc(-c2cc(C(=O)NN=Cc3sccc3C)[nH]n2)cc1C | . | . | -14 | . | . | .
Cc1ccc(/C=N/NC(=O)c2ccc3nc[nH]c3c2)o1 | 4 | -4 | 21* | 0 | 2 | -2
CCOC(=O)c1cnc(Cc2ccccc2)[nH]c1=O | 1 | 4 | 3 | 0 | . | .
Cc1ccc(C(=O)CSc2nnc(-c3ccncc3)n2C)cc1 | 4 | -18 | 4 | 0 | . | .
Cc1cc(C)c2nc3sc(=Cc4ccc(-c5ccccc5C(=O)O)o4)c(=O)n3c2c1 | -64 | 2 | -3 | . | . | .
CCOc1ccc(NCC2CCOC(C)(C)C2)cc1 (configuration not stated) | 5 | -7 | 20* | 0 | 12 | -4
